Data published in ChEMBL document CHEMBL3867488 (ACS Med Chem Lett, 2016).

What was measured:
[1] = Effect on plasma triglyceride level in cynomolgus monkey at 0.1 mg/kg, po qd administered via gavage for 14 days measured after 24 hrs of last-dose relative to base line; assay type: ADME, organism-based, Macaca fascicularis; details: in vivo
How it was run: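 Cynomolgus monkeys dosed for 14 days, with groups at 0.1, 0.3 and 1 mg/kg. Plasma triglycerides expressed as percent change over baseline, with significance by ANOVA. Plasma drug exposure sampled 5 h post-dose. ABCG1 induction in blood cells monitored in the same animals.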

[2] = biological target: Albumin (Homo sapiens, UniProt P02768); experiment: Binding affinity to human serum albumin at 1 uM measured after 4 hrs by equilibrium dialysis method relative to control; assay type: ADME; details: isolated protein, 4 h, 1 µM
[3] = Plasma concentration in cynomolgus monkey at 0.1 mg/kg, po qd administered via gavage for 14 days measured after 5 hrs of last-dose by LC/MS/MS analysis; assay type: ADME, organism-based, Macaca fascicularis
How it was run: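 Cynomolgus monkeys dosed daily for 14 days. On day 14, plasma drug concentration was taken 5 h post-dose. Plasma triglycerides were expressed as % elevation over baseline, with significance tested by ANOVA (p < 0.05).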

[4] = system: Cynomolgus monkey; experiment: In vivo agonist activity at LXR-beta in cynomolgus monkey assessed as ABCG1 gene induction by measuring total RNA level at 0.1 mg/ kg, po qd administered via gavage for 14 days measured 5 to 6 hrs post-dose; assay type: functional, Macaca fascicularis
How it was run: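 Cynomolgus monkeys dosed daily for 14 days. ABCG1 mRNA induction measured in blood cells on day 14 and expressed as fold change. Plasma drug concentration taken about 5 h post-dose. Plasma triglycerides also measured against baseline, with significance by ANOVA.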

[5] = biological target: T1, Oxysterols receptor LXR-alpha (Homo sapiens, UniProt Q13133); experiment: Agonist activity at human LXR-alpha expressed in African green monkey CV1 cells measured after 18 to 20 hrs by luciferase reporter gene assay relative to pan agonist 1-(2,4-difluorobenzyl)-2-oxo-6-(4-phenoxyphenyl)-4-(trifluoromethyl)-1,2-dihydropyridine-3-carbonitrile; assay type: cell-based; details: CV-1, human; read-out: Efficacy
T1 sequence (Q13133 whole entry): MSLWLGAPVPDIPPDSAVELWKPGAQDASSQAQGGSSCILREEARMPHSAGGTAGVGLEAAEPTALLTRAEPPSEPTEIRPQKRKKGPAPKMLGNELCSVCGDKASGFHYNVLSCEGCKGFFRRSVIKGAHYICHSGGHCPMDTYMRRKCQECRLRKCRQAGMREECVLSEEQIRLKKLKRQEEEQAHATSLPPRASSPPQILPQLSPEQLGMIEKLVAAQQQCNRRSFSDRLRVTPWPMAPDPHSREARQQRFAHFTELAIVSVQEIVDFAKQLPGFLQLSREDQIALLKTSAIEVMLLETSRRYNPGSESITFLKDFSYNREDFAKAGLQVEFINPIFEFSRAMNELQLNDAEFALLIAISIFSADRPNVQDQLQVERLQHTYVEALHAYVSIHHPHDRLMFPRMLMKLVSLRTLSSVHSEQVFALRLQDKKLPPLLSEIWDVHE

Chain of Albumin (P02768 whole entry): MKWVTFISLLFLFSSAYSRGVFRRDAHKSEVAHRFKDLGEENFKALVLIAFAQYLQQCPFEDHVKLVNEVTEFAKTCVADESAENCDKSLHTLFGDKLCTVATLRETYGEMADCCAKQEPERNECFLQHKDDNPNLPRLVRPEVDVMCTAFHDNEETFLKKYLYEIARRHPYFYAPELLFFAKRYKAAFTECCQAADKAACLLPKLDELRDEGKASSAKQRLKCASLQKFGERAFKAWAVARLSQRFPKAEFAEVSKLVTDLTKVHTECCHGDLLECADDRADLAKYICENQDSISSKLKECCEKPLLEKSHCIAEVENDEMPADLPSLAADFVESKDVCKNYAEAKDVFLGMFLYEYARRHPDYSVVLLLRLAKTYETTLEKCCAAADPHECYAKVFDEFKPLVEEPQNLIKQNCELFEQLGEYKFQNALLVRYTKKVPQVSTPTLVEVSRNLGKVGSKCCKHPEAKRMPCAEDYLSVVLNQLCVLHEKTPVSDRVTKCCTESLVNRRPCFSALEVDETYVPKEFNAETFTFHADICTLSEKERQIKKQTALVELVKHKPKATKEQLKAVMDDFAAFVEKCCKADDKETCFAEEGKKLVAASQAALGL

Activity [1]: 20% | PB [2]: 96.6% | concentration at 5 h [3]: 7.5 nM | Emax [5]: 20%
SMILES: CC(C)(O)c1cn(-c2ccc(-c3cc(F)c(CO)c(S(C)(=O)=O)c3)cc2F)c(C(C)(C)c2c(Cl)cccc2Cl)n1 [BMS-852927]
fold change (FC) [4]: 4.7
